Source: PMC11843339 (ACS Bio & Med Chem Au, 2024)
Read-outs that look alike come from different tables or passages of the source.

Key:
143B = test: MTT cytotoxicity assay, 143B cells; assay type: cell-based, human; conditions: 72 h, read-out: cytotoxic activity IC50
Method in brief: (§1)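 Human osteosarcoma cells (from ATCC) were seeded at 5 × 10^3 per well and left to attach overnight at 37 °C, 5% CO2. They were then exposed to test compound for 72 h. Medium was replaced with 0.5 mg/mL MTT in culture medium for 2 h at 37 °C, and formazan was dissolved in DMSO. OD was read at 570 nm, survival was calculated as % of untreated control OD, and runs were done in triplicate.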

U2OS = test: MTT cytotoxicity assay, U2OS cells; assay type: cell-based, human; conditions: 72 h, read-out: cytotoxic activity IC50
Method in brief: as §1

MNNG/HOS = test: MTT cytotoxicity assay, MNNG/HOS cells; assay type: cell-based, human; conditions: 72 h, read-out: cytotoxic activity IC50
Method in brief: as §1

[1] = tested on: osteosarcoma cancer cell lines (MNNG/HOS, U2OS, 143B, SaOS-2); test: MTT cytotoxicity, summary over osteosarcoma cell lines; assay type: cell-based, human; conditions: for IC50: Homo sapiens, 72 h, read-out: IC50 range against all OS cell lines
Method in brief: as §1

SaOS-2 = test: MTT cytotoxicity assay, SaOS-2 cells; assay type: cell-based, human; conditions: read-out: cytotoxic activity IC50
Method in brief: as §1

[2] = MTT cell viability, normal osteoblast cells hFOB 1.19; assay type: cell-based, human; conditions: human, hFOB 1.19 normal osteoblast cells
Method in brief: (§2)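 Normal human osteoblasts (hFOB 1.19, from ATCC) were exposed to test compound at 0.1, 1.0, 10.0 and 100.0 μM for 72 h. Viability was read by MTT: 0.5 mg/mL for 2 h at 37 °C, DMSO solubilisation, OD at 570 nm. Values are expressed relative to untreated control set at 100%, as mean ± SD (n = 3).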

human IMPDH1 = human IMPDH1 (Homo sapiens, UniProt P20839); test: IMPDH1 inhibitory assay; assay type: biochemical
human IMPDH2 = human IMPDH2 (Homo sapiens, UniProt P12268); test: IMPDH2 inhibitory assay; assay type: biochemical
hFOB 1.19 = test: MTT cell viability, normal osteoblast cells hFOB 1.19; assay type: cell-based, human; conditions: at the tested concentrations (0.1-100 μM), in words
Method in brief: as §2

Chain of human IMPDH1 (P20839 whole entry): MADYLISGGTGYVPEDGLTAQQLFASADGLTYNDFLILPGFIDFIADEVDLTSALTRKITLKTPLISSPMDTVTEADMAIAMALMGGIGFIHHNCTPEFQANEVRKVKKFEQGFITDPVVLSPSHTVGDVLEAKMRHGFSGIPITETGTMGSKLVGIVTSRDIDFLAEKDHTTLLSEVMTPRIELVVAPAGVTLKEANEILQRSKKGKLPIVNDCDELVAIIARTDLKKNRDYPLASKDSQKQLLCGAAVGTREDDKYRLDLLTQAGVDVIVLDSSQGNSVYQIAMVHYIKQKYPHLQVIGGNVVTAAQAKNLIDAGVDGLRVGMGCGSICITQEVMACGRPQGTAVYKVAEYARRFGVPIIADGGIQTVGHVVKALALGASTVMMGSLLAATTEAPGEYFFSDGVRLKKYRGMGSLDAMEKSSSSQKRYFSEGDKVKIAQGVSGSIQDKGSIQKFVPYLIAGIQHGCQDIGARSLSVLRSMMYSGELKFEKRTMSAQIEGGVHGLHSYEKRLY

Compound	IC50 (143B; Homo sapiens, 143B)	IC50 (U2OS; Homo sapiens, U2OS)	IC50 (MNNG/HOS; Homo sapiens, HOS)	IC50 [1]	IC50 (SaOS-2; Homo sapiens, SAOS-2, 72 h)	further results
COc1c(C)c2c(c(O[Si](C)(C)C(C)(C)C)c1C/C=C(\C)CCC(=O)O[Si](C)(C)C(C)(C)C)C(=O)OC2 [Compound 2a, tert-Butyldimethylsilyl (E)-6-(4-((tert-Butyldimethylsilyl)oxy)-6-methoxy-7-methyl-3-oxo-1,3-dihydroisobenzofuran-5-yl)-4-methylhex-4-enoate]	4.12 ± 0.28 µM	3.8 ± 0.88 µM	1.36 ± 0.76 µM	1.36 to 5.43 µM	5.43 ± 2.87 µM	–
COc1c(C)c2c(c(O[Si](c3ccccc3)(c3ccccc3)C(C)(C)C)c1C/C=C(\C)CCC(=O)O[Si](c1ccccc1)(c1ccccc1)C(C)(C)C)C(=O)OC2 [Compound 2b, tert-Butyldiphenylsilyl (E)-6-(4-((tert-Butyldiphenylsilyl)oxy)-6-methoxy-7-methyl-3-oxo-1,3-dihydroisobenzofuran-5-yl)-4-methylhex-4-enoate]	5.85 ± 0.54 µM	2.52 ± 0.96 µM	1.18 ± 0.74 µM	1.18 to 5.85 µM	5.8 ± 1.15 µM	–
COc1c(C)c2c(c(O)c1C/C=C(\C)CCC(=O)O)C(=O)OC2 [MPA 1, Mycophenolic acid, reference compound]	1.55 ± 0.49 µM	0.68 ± 0.04 µM	0.64 ± 0.08 µM	0.64 to 4 µM	4 ± 0.28 µM	viability at 72 h, 0.1 µM [2]: 74.3 ± 4.24%; viability at 72 h, 1 µM [2]: 20.1 ± 1.41%; viability at 72 h, 10 µM [2]: 7.13 ± 0.67%; viability at 72 h, 100 µM [2]: 3.38 ± 3.4%; Ki (human IMPDH1): 0.136 µM
COc1c(C)c2c(c(O)c1C/C=C(\C)CCC(=O)O[Si](C(C)C)(C(C)C)C(C)C)C(=O)OC2 [Compound 4c, Triisopropylsilyl (E)-6-(4-Hydroxy-6-methoxy-7-methyl-3-oxo-1,3-dihydroisobenzofuran-5-yl)-4-methylhex-4-enoate]	35 ± 9.9 µM	0.92 µM	5.7 ± 0.71 µM	–	5.5 ± 1.51 µM	–
COc1c(C)c2c(c(O)c1C/C=C(\C)CCC(=O)OCCc1ccc(F)cc1)C(=O)OC2 [Compound 6b, 4-Fluorophenethyl (E)-6-(4-Hydroxy-6-methoxy-7-methyl-3-oxo-1,3-dihydroisobenzofuran-5-yl)-4-methylhex-4-enoate]	2 ± 0.14 µM	7 ± 2.12 µM	–	–	5.75 ± 1.06 µM	–
COc1c(C)c2c(c(O[Si](C(C)C)(C(C)C)C(C)C)c1C/C=C(\C)CCC(=O)O[Si](C(C)C)(C(C)C)C(C)C)C(=O)OC2 [Compound 2c, Triisopropylsilyl (E)-6-(6-Methoxy-7-methyl-3-oxo-4-((triisopropylsilyl)oxy)-1,3-dihydroisobenzofuran-5-yl)-4-methylhex-4-enoate]	63.1 ± 3.2 µM	24.43 ± 0.04 µM	6.82 ± 3.51 µM	6.82 to 63.9 µM	17.4 ± 9.03 µM	–
COc1c(C)c2c(c(O)c1C/C=C(\C)CCC(=O)OC(c1ccccc1)(c1ccccc1)c1ccccc1)C(=O)OC2 [Compound 2e, Trityl (E)-6-(4-Hydroxy-6-methoxy-7-methyl-3-oxo-1,3-dihydroisobenzofuran-5-yl)-4-methylhex-4-enoate]	5.13 ± 1.1 µM	0.98 ± 0.035 µM	0.68 ± 0.11 µM	0.68 to 5.13 µM	4.83 ± 0.5 µM	–
COc1c(C)c2c(c(O)c1C/C=C(\C)CCC(=O)O[Si](c1ccccc1)(c1ccccc1)c1ccccc1)C(=O)OC2 [Compound 2d, Triphenylsilyl (E)-6-(4-Hydroxy-6-methoxy-7-methyl-3-oxo-1,3-dihydroisobenzofuran-5-yl)-4-methylhex-4-enoate]	1.65 ± 0.26 µM	1.01 ± 0.4 µM	0.64 ± 0.15 µM	0.64 to 2.27 µM	2.27 ± 0.68 µM	Ki (human IMPDH2): 1.8 µM; viability at 72 h, 0.1 µM [2]: 93.9 ± 1.01%; viability at 72 h, 1 µM [2]: 92 ± 1.78%; viability at 72 h, 10 µM [2]: 84.5 ± 2.95%; viability at 72 h, 100 µM [2]: 73.3 ± 1.39%; cytotoxicity to human normal osteoblast cells (hFOB 1.19) (hFOB 1.19): low cytotoxicity; Ki (human IMPDH1; read-out: Ki,app (apparent tight-binding inhibition constant), IMPDH1, IMP 100 μM, NAD+ 200 μM, NO = No inhibition observed): > 100 µM; fold more potent than carbon compound 2e ([1]; 143B and SaOS cell lines, versus 2e): 2 to 3 fold
COc1c(C)c2c(c(O)c1C/C=C(\C)CCC(=O)O[Si](c1ccccc1)(c1ccccc1)C(C)(C)C)C(=O)OC2 [Compound 4b, tert-Butyldiphenylsilyl (E)-6-(4-Hydroxy-6-methoxy-7-methyl-3-oxo-1,3-dihydroisobenzofuran-5-yl)-4-methylhex-4-enoate]	6.8 ± 1.41 µM	1.85 ± 0.07 µM	13 ± 4.24 µM	–	1.85 ± 0.35 µM	–
COc1c(C)c2c(c(O[Si](C)(C)C(C)(C)C)c1C/C=C(\C)CCC(=O)O)C(=O)OC2 [Compound 3a, (E)-6-(4-((tert-Butyldimethylsilyl)oxy)-6-methoxy-7-methyl-3-oxo-1,3-dihydroisobenzofuran-5-yl)-4-methylhex-4-enoic acid]	3.9 ± 0.76 µM	2.31 ± 1.26 µM	0.86 ± 0.2 µM	–	4.55 ± 2.6 µM	–
COc1c(C)c2c(c(O[Si](c3ccccc3)(c3ccccc3)C(C)(C)C)c1C/C=C(\C)CCC(=O)ON1C(=O)c3ccccc3C1=O)C(=O)OC2 [Compound 5a, 1,3-Dioxoisoindolin-2-yl (E)-6-(4-((tert-Butyldiphenylsilyl)oxy)-6-methoxy-7-methyl-3-oxo-1,3-dihydroisobenzofuran-5-yl)-4-methylhex-4-enoate]	31 ± 1.41 µM	10.2 ± 3.89 µM	19.5 ± 3.54 µM	–	12 µM	–
(E)-6-(4-((tert-Butyldimethylsilyl)oxy)-6-methoxy-7-methyl-3-oxo-1,3-dihydroisobenzofuran-5-yl)-4-methylhex-4-enoic acid [Compound 3b]	–	–	–	–	–	IC50 (143B; 143B cells, MTT): 4.74 ± 0.76 µM; IC50 (U2OS; U2OS cells, MTT): 2.96 ± 2.32 µM; IC50 (MNNG/HOS; MNNG cells, MTT): 1.15 ± 0.35 µM; IC50 (SaOS-2; SaOS cells, MTT, 72 h): 4.58 ± 1.05 µM
COc1c(C)c2c(c(O[Si](C(C)C)(C(C)C)C(C)C)c1C/C=C(\C)CCC(=O)O)C(=O)OC2 [Compound 3c, (E)-6-(6-Methoxy-7-methyl-3-oxo-4-((triisopropylsilyl)oxy)-1,3-dihydroisobenzofuran-5-yl)-4-methylhex-4-enoic acid]	6.31 ± 0.4 µM	3.75 ± 1.06 µM	2.68 ± 1.02 µM	–	5.44 ± 0.82 µM	–
COc1c(C)c2c(c(O)c1C/C=C(\C)CCC(=O)ON1C(=O)c3ccccc3C1=O)C(=O)OC2 [Compound 6a, 1,3-Dioxoisoindolin-2-yl (E)-6-(4-Hydroxy-6-methoxy-7-methyl-3-oxo-1,3-dihydroisobenzofuran-5-yl)-4-methylhex-4-enoate]	4.85 ± 1.48 µM	1.38 ± 0.6 µM	–	–	6.9 µM	–
COc1ccc(CCOC(=O)CC/C(C)=C/Cc2c(OC)c(C)c3c(c2O[Si](c2ccccc2)(c2ccccc2)C(C)(C)C)C(=O)OC3)cc1 [Compound 5c, 4-Methoxyphenethyl (E)-6-(4-((tert-Butyldiphenylsilyl)oxy)-6-methoxy-7-methyl-3-oxo-1,3-dihydroisobenzofuran-5-yl)-4-methylhex-4-enoate]	14.5 ± 4.95 µM	10.2 ± 1.06 µM	43.5 ± 2.12 µM	–	39.5 ± 0.71 µM	–
COc1ccc(CCOC(=O)CC/C(C)=C/Cc2c(O)c3c(c(C)c2OC)COC3=O)cc1 [Compound 6c, 4-Methoxyphenethyl (E)-6-(4-Hydroxy-6-methoxy-7-methyl-3-oxo-1,3-dihydroisobenzofuran-5-yl)-4-methylhex-4-enoate]	2.6 ± 0.28 µM	7.35 ± 1.63 µM	38 ± 11.3 µM	–	9 ± 1.41 µM	–
